SMILES strings stand for the structures.

We go through one compound from ChEMBL document CHEMBL1139946, “1-Aryl-4,6-dihydropyrazolo[4,3-d][1]benzazepin-5(1H)-ones: a new class of antiproliferative agents with selectivity for human leukemia and breast cancer cell lines” (Eur J Med Chem, 2007).

For one assay, the system named is K562. The assay can be described thus: Antitumor activity against human K562 cells after 48 hrs by sulforhodamine B protein assay. Conditions: K562, 48 h. It is filed as functional. The gist of the method:
(§1)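 Part of the NCI 60-cell-line screen. Compounds tested at five concentrations (10^-8 to 10^-4 M) with continuous exposure for 48 h. Cell growth read by sulforhodamine B protein assay, with percent growth from optical density of treated versus untreated control cultures. GI50 is the concentration giving 50% net growth inhibition.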

Another assay concerns MDA-MB-435. The assay can be described thus: Antitumor activity against human MDA-MB435 cells after 48 hrs by sulforhodamine B protein assay. It is filed as functional. Conditions: MDA-MB-435, 48 h. In a few lines:
as §1
For orientation: The SRB assay estimates cell density from bound dye.

As to `COc1cccc2c1C(=O)c1c(O)c3c(c(O)c1C2=O)C[C@@](O)(C(=O)CO)C[C@@H]3O[C@H]1C[C@H](N)[C@H](O)[C@H](C)O1` [DOXORUBICIN], the GI50 – broadly, the concentration that inhibits growth by half – was determined as 0.1 µM in the assay with K562 and 0.2 µM in the assay on MDA-MB-435.
